Source: ChEMBL document CHEMBL4196017, “Design, synthesis and identification of silicon-containing HCV NS5A inhibitors with pan-genotype activity” (Eur J Med Chem, 2018)

What was measured:
[1] = test system: Mus musculus; test: Toxicity in ICR mouse assessed as kidney weight at 150 mg/kg, po administered via gavage once daily for 14 days (reference value: 1.51 +/- 0.211 g); type: organism-based; settings: in vivo, 336 h
[2] = test system: Mus musculus; test: Toxicity in ICR mouse assessed as albumin level in serum at 150 mg/kg, po administered via gavage once daily for 14 days (reference value: 25.87 +/- 1.67 g/l); type: organism-based; settings: in vivo, 336 h
Procedure, shortened: (§1)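 ICR mice, 5 males + 5 females per group, dosed by gavage once daily at 150 mg/kg (20 ml/kg) or vehicle for 14 days; killed after the 14th dose; blood from abdominal aorta under ether anaesthesia for hematology and clinical chemistry; mean ± SD, n = 10.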

[3] = molecular target: T1, Nonstructural protein 5A (Hepatitis C virus) (UniProt Q5L478); test: Potency index, ratio of ombitasvir IC50 to compound IC50 for inhibition of NS5A in HCV genotype 6a infected in human HuH7 replicon cells expressing HCV genotype 1b chimeric replicon; type: cell-based; settings: Hepatitis C virus subtype 6a
T1 sequence (whole entry): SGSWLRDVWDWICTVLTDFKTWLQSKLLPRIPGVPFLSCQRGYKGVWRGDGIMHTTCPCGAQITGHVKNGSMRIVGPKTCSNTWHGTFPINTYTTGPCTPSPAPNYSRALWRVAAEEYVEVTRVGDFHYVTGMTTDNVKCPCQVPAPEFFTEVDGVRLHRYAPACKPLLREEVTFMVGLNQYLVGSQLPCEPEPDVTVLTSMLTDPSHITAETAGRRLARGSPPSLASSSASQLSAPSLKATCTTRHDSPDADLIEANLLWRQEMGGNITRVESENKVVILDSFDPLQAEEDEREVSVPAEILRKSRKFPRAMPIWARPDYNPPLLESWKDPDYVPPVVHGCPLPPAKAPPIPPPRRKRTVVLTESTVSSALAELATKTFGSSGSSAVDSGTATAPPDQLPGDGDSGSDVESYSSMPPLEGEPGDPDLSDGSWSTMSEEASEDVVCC

[4] = test system: Mus musculus; test: Toxicity in ICR mouse assessed as ovary weight at 150 mg/kg, po administered via gavage once daily for 14 days (reference value: 0.079 +/- 0.007 g); type: organism-based; settings: in vivo, 336 h
[5] = test system: Mus musculus; test: Toxicity in ICR mouse assessed as RBC count at 150 mg/kg, po administered via gavage once daily for 14 days (reference value: 9.04 +/- 0.8 10^12/L); type: organism-based; settings: in vivo, 336 h; procedure, shortened: as §1
[6] = test system: Mus musculus; test: Toxicity in ICR mouse assessed as eosinophil level in serum at 150 mg/kg, po administered via gavage once daily for 14 days (reference value: 1.66 +/- 0.54%); type: organism-based; settings: in vivo, 336 h
Procedure, shortened: (§2)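 Haematology on abdominal aortic blood taken at necropsy under ether anaesthesia after 14 daily gavage doses (20 ml/kg) in ICR mice, 5 per sex per group, vehicle control. Parameters: WBC, RBC, haemoglobin, platelets, reticulocyte ratio and differential leukocyte counts; mean ± SD, n = 10.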

[7] = test system: Mus musculus; test: Toxicity in ICR mouse assessed as body weight at 150 mg/kg, po administered via gavage once daily for 14 days (reference value: 25.8 +/- 3.5 g); type: organism-based; settings: in vivo, 336 h
[8] = test system: Mus musculus; test: Toxicity in ICR mouse assessed as direct bilirubin level in serum at 150 mg/kg, po administered via gavage once daily for 14 days (reference value: 7.6 +/- 0.59 umol/L); type: organism-based; settings: in vivo, 336 h
[9] = test system: Mus musculus; test: Toxicity in ICR mouse assessed as reticulocyte level in serum at 150 mg/kg, po administered via gavage once daily for 14 days (reference value: 4.73 +/- 0.56%); type: organism-based; settings: in vivo, 336 h; procedure, shortened: as §2
[10] = test system: Mus musculus; test: Toxicity in ICR mouse assessed as testis weight at 150 mg/kg, po administered via gavage once daily for 14 days (reference value: 0.881 +/- 0.037 g); type: organism-based; settings: in vivo, 336 h
[11] = test system: Mus musculus; test: Toxicity in ICR mouse assessed as aspartate aminotransferase level in serum at 150 mg/kg, po administered via gavage once daily for 14 days (reference value: 111.44 +/- 32.76 U/L); type: organism-based; settings: in vivo, 336 h; procedure, shortened: as §1
[12] = molecular target: T1, Nonstructural protein 5A (Hepatitis C virus); test: Potency index, ratio of ombitasvir IC50 to compound IC50 for inhibition of NS5A in HCV genotype 3a infected in human HuH7 replicon cells expressing HCV genotype 1b chimeric replicon; type: cell-based; settings: Hepatitis C virus subtype 3a
[13] = test system: Mus musculus; test: Toxicity in ICR mouse assessed as neutrophil level in serum at 150 mg/kg, po administered via gavage once daily for 14 days (reference value: 27.74 +/- 16.27%); type: organism-based; settings: in vivo, 336 h; procedure, shortened: as §2
[14] = test system: Mus musculus; test: Toxicity in ICR mouse assessed as liver weight at 150 mg/kg, po administered via gavage once daily for 14 days (reference value: 4.365 +/- 0.222 g); type: organism-based; settings: in vivo, 336 h
[15] = test system: Mus musculus; test: Toxicity in ICR mouse assessed as serum glutamate dehydrogenase level at 150 mg/kg, po administered via gavage once daily for 14 days (reference value: 13.78 +/- 2.86 U/L); type: organism-based; settings: in vivo, 336 h
[16] = test system: Mus musculus; test: Toxicity in ICR mouse assessed as heart weight at 150 mg/kg, po administered via gavage once daily for 14 days (reference value: 0.539 +/- 0.094 g); type: organism-based; settings: in vivo, 336 h
[17] = test system: Mus musculus; test: Toxicity in ICR mouse assessed as total bilirubin level in serum at 150 mg/kg, po administered via gavage once daily for 14 days (reference value: 9.95 +/- 2.18 umol/L); type: organism-based; settings: in vivo, 336 h
[18] = test system: Mus musculus; test: Toxicity in ICR mouse assessed as hemoglobin concentration at 150 mg/kg, po administered via gavage once daily for 14 days (reference value: 157.4 +/- 15.5 g/L); type: organism-based; settings: in vivo, 336 h; procedure, shortened: as §2
[19] = test system: Mus musculus; test: Toxicity in ICR mouse assessed as blood urea nitrogen level in serum at 150 mg/kg, po administered via gavage once daily for 14 days (reference value: 10.44 +/- 1.77 mmol/L); type: organism-based; settings: in vivo, 336 h; procedure, shortened: as §1
[20] = test system: Mus musculus; test: Toxicity in ICR mouse assessed as blood glucose level at 150 mg/kg, po administered via gavage once daily for 14 days (reference value: 3.64 +/- 0.79 umol/L); type: organism-based; settings: in vivo, 336 h; procedure, shortened: as §1
[21] = test system: Mus musculus; test: Toxicity in ICR mouse assessed as basophil level in serum at 150 mg/kg, po administered via gavage once daily for 14 days (reference value: 0.02 +/- 0.04%); type: organism-based; settings: in vivo, 336 h; procedure, shortened: as §1
[22] = test system: Mus musculus; test: Toxicity in ICR mouse assessed as effect on food consumption at 150 mg/kg, po administered via gavage once daily for 14 days; type: organism-based; settings: in vivo, 336 h
Procedure, shortened: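 ICR mice, 5 male + 5 female per group, gavage once daily for 14 days, vehicle control; food intake recorded on day 1 of dosing and then twice weekly, with daily clinical observation.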

[23] = test system: Mus musculus; test: Toxicity in ICR mouse assessed as total protein level in serum at 150 mg/kg, po administered via gavage once daily for 14 days (reference value: 53.97 +/- 1.56 g/l); type: organism-based; settings: in vivo, 336 h
[24] = test system: Mus musculus; test: Toxicity in ICR mouse assessed as total bile acid level at 150 mg/kg, po administered via gavage once daily for 14 days (reference value: 5.67 +/- 2.45 umol/L); type: organism-based; settings: in vivo, 336 h
[25] = test system: Mus musculus; test: Toxicity in ICR mouse assessed as alanine aminotransferase level in serum at 150 mg/kg, po administered via gavage once daily for 14 days (reference value: 28.33 +/- 9.89 U/L); type: organism-based; settings: in vivo, 336 h; procedure, shortened: as §1
[26] = test system: Mus musculus; test: Toxicity in ICR mouse assessed as alkaline phosphatase level in serum at 150 mg/kg, po administered via gavage once daily for 14 days (reference value: 114.44 +/- 21.78 U/L); type: organism-based; settings: in vivo, 336 h; procedure, shortened: as §1

## CC[Si](CC)(CC)c1ccc(N2[C@H](c3ccc(NC(=O)[C@@H]4CCCN4C(=O)[C@@H](NC(=O)OC)C(C)C)cc3)CC[C@H]2c2ccc(NC(=O)[C@@H]3CCCN3C(=O)[C@@H](NC(=O)OC)C(C)C)cc2)cc1
[1]
  Activity: 1.579 g
[2]
  Activity: 25.38 g/L
[3]
  Ratio IC50: 7.6
[4]
  Activity: 0.097 g
[5]
  Activity: 9 ×10¹² /L
[6]
  Activity: 1.88%
[7]
  Activity: 24 g
[8]
  Activity: 8.57 µmol/L
[9]
  Activity: 3.88%
[10]
  Activity: 0.789 g
[11]
  Activity: 110.6 U/L
[12]
  Ratio IC50: 8.6
[13]
  Activity: 33.12%
[14]
  Activity: 4.346 g
[15]
  Activity: 15.1 U/L
[16]
  Activity: 0.567 g
[17]
  Activity: 11.24 µmol/L
[18]
  Activity: 154.6 g/L
[19]
  Activity: 10.16 mmol/L
[20]
  Activity: 4.18 mmol/L
[21]
  Activity: 0.02%
[22]
  Activity: Non-Toxic
[23]
  Activity: 52.31 g/L
[24]
  Activity: 10.5 µmol/L
[25]
  Activity: 25.3 U/L
[26]
  Activity: 105.7 U/L
